In series [1] the test system is BxPC3 xenografted tumors; heart (blood) radioactivity. The experiment in a line: Dynamic PET. The following applies: from radioactivity in the heart, 10-min dynamic PET, mice, tail vein. It counts as in vivo. The essentials:
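Female nu/nu mice (6 wk) received 10^7 BxPC3 or HEK-293 cells subcutaneously in the shoulder and grew tumors to 10 mm diameter. Under isoflurane, mice got 2–3 MBq of 18F-fluorobenzoate-labelled peptide by tail vein. A 10-min dynamic scan was acquired on a rodent microPET. Mean signal in ellipsoid regions of interest was quantified.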

The test system of series [2] is BxPC3 (integrin αvβ6–positive) tumors. The experiment in a line: Excised tissue biodistribution. It counts as in vivo, mice. The conditions noted are these: γ-counter, mean ± SD. The essentials:
(§1)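 Tumors were grown as subcutaneous shoulder xenografts (10^7 BxPC3 or HEK-293 cells) in 6-wk female nu/nu mice to 10 mm diameter. Isoflurane-anaesthetised mice received 2–3 MBq of 18F-fluorobenzoate peptide by tail vein and were euthanised at 0.5 or 2 h. Weighed tissues were γ-counted and expressed as decay-corrected %ID/g, mean ± SD. Group sizes: BxPC3 3 (0.5 h), 4–5 (2 h); 293 3 (0.5 h), 3–4 (2 h); nontumor 6 (0.5 h), 8 (2 h).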

Series [3] in a line: Small-animal PET, static scans, BxPC3 xenografts. The class given is in vivo, mice. The conditions noted are these: female, nu/nu, mouse, iv, total radioactivity. The essentials:
(§2)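 Nu/nu female mice (6 wk) carried BxPC3 shoulder xenografts of 10 mm diameter. Under isoflurane they were dosed intravenously (tail vein) with 2–3 MBq of 18F-fluorobenzoate-labelled peptide. Rodent microPET 5-min static scans were taken at 0.5, 1 and 2 h. Tumor, kidney, liver and hind-leg muscle signals were quantified, given as mean ± SD (n = 4–5 per tracer) and compared by 2-tailed t test, P < 0.05.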

Series [4] concerns BxPC3 (integrin αvβ6–positive) pancreatic adenocarcinoma xenografted tumors. As to the kind of experiment: Small-animal PET, static scans, BxPC3 xenografts. The conditions noted are these: mean ± SD. The class given is in vivo, mice. The essentials: as §2
Series [5] has as its system BxPC3 tumors. The experiment in a line: Coinjection study with unlabeled peptide, excised tissue biodistribution. It counts as in vivo, mice. The following applies: 250 µg unlabeled S02 coinjected.
The subject of series [6] is 293 (integrin αvβ6–negative) tumors. The experiment in a line: Excised tissue biodistribution. The class given is in vivo, mice. The conditions noted are these: γ-counter, mean ± SD. The essentials: as §1

Bridge positions count the residues as written; N and C are the ends. Peptide text beside a SMILES is read from it. * marks the point of attachment. Benzoyl(4-F) = O=C(c1ccc(F)cc1)*

Broadly, the tissue uptake is the percentage of the injected dose found per gram of tissue. On to `CC[C@H](C)[C@@H]1NC(=O)[C@@H]2CSSC[C@H](NC(=O)CNC(=O)c3ccc(F)cc3)C(=O)N[C@@H](CCCNC(=N)N)C(=O)N[C@@H](CO)C(=O)N[C@@H](CC(C)C)C(=O)N[C@@H](C)C(=O)N[C@@H](CCCNC(=N)N)C(=O)N[C@@H]([C@@H](C)O)C(=O)N[C@@H](CC(=O)O)C(=O)N[C@@H](CC(C)C)C(=O)N[C@@H](CC(=O)O)C(=O)N[C@@H](Cc3c[nH]cn3)C(=O)N[C@@H](CC(C)C)C(=O)N[C@@H](CCCNC(=N)N)C(=O)NCC(=O)N[C@@H](CCCNC(=N)N)C(=O)N[C@H]3CSSC[C@H](NC1=O)C(=O)N[C@@H](CC(C)C)C(=O)N[C@@H](CCC(=O)O)C(=O)N[C@@H](CC(N)=O)C(=O)NCC(=O)N[C@@H](Cc1ccccc1)C(=O)N[C@H](C(=O)NCC(=O)O)CSSC[C@H](NC(=O)[C@H](CC(=O)O)NC(=O)[C@H](CO)NC(=O)[C@H](CC(=O)O)NC(=O)[C@H](CO)NC(=O)[C@H](CO)NC3=O)C(=O)N[C@@H](CC(C)C)C(=O)N[C@@H](C)C(=O)N[C@@H](CCC(=O)O)C(=O)N2` [^18F-fluorobenzoate-S02] ({Benzoyl(4-F)}-GCRSLARTDLDHLRGRCSSDSDCLAECICLENGFCG-OH; disulfide 2-27, 17-29, 23-35; C-terminus assumed), for which the blood clearance half-time in series [1] is 1.8 min. The “tumor uptake, excised tissue, BxPC3” value was 0.71 ± 0.13 %ID/g in series [2] (0.5 h after injection, n = 3) and 0.24 ± 0.06 %ID/g in series [2] (2 h after injection, n = 4–5). Besides, the values for the tissue uptake at 1 h in series [3] (kidney) and in series [3] (liver) were 7 ± 3 %ID/g and 0.3 ± 0.1 %ID/g, respectively. In addition, in series [4] (0.5 h), the “kidney uptake, PET” value is 18% ± 6%. In addition, in series [4] (0.5 h after injection, 2–3 MBq tail vein, nude mice, n = 4–5), the “tumor uptake, PET, BxPC3” value was 1.3% ± 0.4%. In addition, the “tumor signal, PET, BxPC3” value in series [4] (1 h after injection, 2–3 MBq tail vein) is recorded as 0.7 ± 0.3 % ID/g. Also, in series [4] (time not printed at place (given beside the 0.5 h kidney values)), the “liver uptake, PET” value is reported as 0.9% ± 0.3%. Besides, in series [5], the “effect of unlabeled peptide coinjection on tumor uptake” value is “does not demonstrate tumor uptake reduction”. Further, the “tumor uptake, excised tissue, 293” value in series [6] (0.5 h after injection, n = 3) came out at 0.11 ± 0.02 %ID/g; in series [6] (2 h after injection, n = 3–4), 0.10 ± 0.05 %ID/g.

These data come from PMC4130341 (Journal of nuclear medicine : official publication, Society …, 2013).
